Assay results published in ChEMBL document CHEMBL4513216, “Probing the Open Global Health Chemical Diversity Library for Multistage-Active Starting Points for Next-Generation Antimalarials” (ACS Infect Dis, 2020).

Experiment: Toxicity liver stage against HepG2, at 10uM
Assay type: cell-based
Design: test concentration 10 uM, cell line HepG2-A16-CD81EGFP
Conditions: human, HepG2-A16-CD81EGFP cells; read-out: INHIBITION
Outline: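 Uninfected HepG2-A16-CD81EGFP cells, 3 × 10^3 per well, 1536-well, plated on prespotted compound at 10 μM final, parasite-free screening media added to match infected plates; puromycin 10 μM positive, DMSO 0.5% negative; run in parallel with 48 h PbLuc assay at 37 °C, 5% CO2; viability by CellTiter-Glo luminescence, normalized to controls.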

| SMILES | cytotoxicity at 10 µM [%] |
| --- | --- |
| Cc1nn(C)c(C)c1S(=O)(=O)N1CC[C@H]2O[C@@H](C)C[C@H]2C1 | 2.79 |
| CC(NC(=O)N1CCC(n2cncn2)CC1)c1ccc(F)cc1 (stereo unspecified) | -3.66 |
| COC(=O)C1CCN(C(=O)NCC(C)Cc2cccs2)CC1 (stereo unspecified) | -7.33 |
| COCCN1CCCN(C(=O)c2scnc2C)CC1 | 5.27 |
| Cc1cc(N2CCN(C(=O)c3cccnc3)CC2)nc(C)n1 | 4.28 |
| CN(C)C(=O)c1cc(S(=O)(=O)N2CCCC2Cn2ccnc2)cn1C (stereo unspecified) | 12.2 |
| O=C1CCC(c2ccc(Cl)cc2)=NN1CN1CCCCCC1 | 35.7 |
| CCN1CC2(CCN(C(=O)C(C)Oc3ccc(F)cc3Cl)CC2)CC1=O (stereo unspecified) | -2.98 |
| CCN(Cc1ccc2c(c1)OCCO2)C(=O)c1ccc(C)[nH]c1=O | -4.6 |
| CCc1nnc(Nc2cccc(C3CCN(C(=O)CNC)CC3)n2)s1 | -31.2 |
| Cc1cc(C)n(CC2CCCN2Cc2ncc(C(C)(C)C)o2)n1 (stereo unspecified) | -1.64 |
| Nc1cc(O)nc(CCNC(=O)CC[C@@H]2CCCN3CCCC[C@H]23)n1 | -1.89 |
| FC(F)(F)CCc1ccnc(N2CCN(Cc3ccccn3)CC2)n1 | -27 |
| COc1c(CNCCNC(=O)c2ccccc2)c(C)nn1C | -4.74 |
| CCc1cnccc1C(=O)NC1CCN(C(=O)C2CCCCC2)CC1 | 3.51 |
| O=C(c1c[nH]c2ncccc12)N1CCC(COc2ccccc2)CC1 | 14.4 |
| CC(OCC(F)(F)F)C(=O)N1CCCCC1 (stereo unspecified) | -3.45 |
| CCN(CC)c1nc(C)cc(C(=O)Nc2ccc(Br)cc2)n1 | 6.46 |
| CC(C)(C)c1cn(C[C@H]2CC3CCN2C[C@@H]3C(=O)N2CCOCC2)nn1 (stereo partly specified) | -3.37 |
| Cc1cccc(OC2(C(=O)O)CCN(C(=O)CCc3ccco3)CC2)c1 | 4.3 |
| O=C(CN1CCc2sccc2C1)Nc1nccs1 | 5.31 |
| CCCn1cnnc1CNC(=O)C1COc2cc(OC)ccc2C1 (stereo unspecified) | 3.21 |
| CN(Cc1ccccc1-n1cccn1)C[C@@H]1CCCN2CCCC[C@H]12 | -8.2 |

| SMILES | cytotoxicity at 10 µM [%] |
| --- | --- |
| CS(=O)(=O)CCCOc1cccc(-n2cccn2)c1 | -9.22 |
| CCC(NC(=O)COC)c1ccccc1OCC(=O)N1CCCC1 (stereo unspecified) | -6.39 |
| CCc1noc(C2CCCCN2C(=O)c2cc(C)on2)n1 (stereo unspecified) | 5.67 |
| Cc1nn(C(C)C)c(C)c1S(=O)(=O)Nc1ccc(C(=O)O)cc1 | 15.2 |
| CN(C)[C@@H]1CN(Cc2cnn(C)c2)[C@@H]2COC[C@H]12 | 7.37 |
| COc1cccc(OC)c1OCCn1c(C)c(C)oc1=O | 9.61 |
| CCN(Cc1noc(C)n1)C(=O)C(c1ccc(C)cc1)N(C)C (stereo unspecified) | -5.21 |
| COc1cccc(COC(C)C(=O)NCc2nnc3n2CCC3)c1 (stereo unspecified) | 8.67 |
| CS(=O)(=O)CCNCc1ccc(OCc2cscn2)cc1 | -136 |
| CCCn1nnc(NCc2cc(Br)cc(Br)c2OC)n1 | 12.6 |
| CN(Cc1cc2n(n1)CCCNC2)Cc1cc(-c2ccncc2)no1 | 3.67 |
| O=S(=O)(c1ccc(Cl)cc1)N1CCOC[C@H](Oc2cnccn2)C1 | -2.57 |
| CCC(CO)N(Cc1ccco1)C(=O)c1cccc(C)c1O (stereo unspecified) | 0.126 |
| COc1ccc(C2=Nn3c(CCN)nnc3-c3ccccc3C2)cc1 | 4.92 |
| CCOC(=O)c1nc(CN2CCC(NC(=O)C(C)C)CC2)cs1 | -2.98 |
| CC1CCCN(Cc2ccc(CNC(=O)NCc3ccon3)cc2)C1 (stereo unspecified) | -10 |
| Cc1ncsc1C(=O)NC1CCN(CC(=O)N(C)C(C)(C)C#N)CC1 | -3.88 |
| Cc1cccc(C(=O)N2CCn3cnc(COCC4CC4)c3C2)c1 | 14 |
| CC(CO)(NCc1noc(Cc2ccccc2)n1)C1CCCCC1 (stereo unspecified) | -17.2 |
| Cc1ccsc1CNc1cc(N2CCCC2CO)ncn1 (stereo unspecified) | -2.45 |
| O=C(c1ccoc1)N1CCC(O)(C(F)(F)F)CC1 | 3.88 |
| COc1cccc(C(O)CNC(=O)CC2CCCCC2)c1 (stereo unspecified) | -2.11 |
| COCC(=O)N1CC2=CC(C)(C)COc3ccc(OC)c(c32)C1 | -2.59 |

| SMILES | cytotoxicity at 10 µM [%] |
| --- | --- |
| CCN(C)C1CCCc2nc(C)sc21 (stereo unspecified) | -0.887 |
| O=C(c1ccoc1)N1CCc2ncc(Cn3cccn3)n2CC1 | 6.9 |
| CC(Cc1ccc(C(F)(F)F)cc1)C(=O)N1CCCS1(=O)=O (stereo unspecified) | -1.01 |
| Cn1cc(CN2CCO[C@H]3C(Cn4cccn4)CC[C@@H]32)cn1 (stereo partly specified) | -3.12 |
| CCS(=O)(=O)CC(=O)Nc1cc(-c2cccc(F)c2F)n[nH]1 | 10.7 |
| COCCC(=O)N1CCn2c(COCC3CC3)cnc2C1C (stereo unspecified) | 4.17 |
| COCC(C)NC(=O)c1nnn(-c2ccc(Br)cc2)n1 (stereo unspecified) | -0.712 |
| COCC1CN(C(=O)COc2ccccc2C)Cc2ncn(C)c21 (stereo unspecified) | -2.17 |
| CNC(=O)N1C[C@H]2N(c3ncccn3)CCC[C@@]2(C(=O)NCC2CC2)C1 | -101 |
| CCN(CC)S(=O)(=O)CCNc1nnc(C(C)C)s1 | 7.2 |
| Cc1noc(C)c1CN1CC2(CCN(C(=O)c3cccn3C)C2)CC1=O (stereo unspecified) | 6.53 |
| CS(=O)(=O)NC1CCCN(C(=O)Nc2cccnc2)C1 (stereo unspecified) | -14.2 |
| CCN(CC)Cc1cc(=O)n2c(n1)CN(S(=O)(=O)C1CC1)CCC2 | 6.95 |
| CN1CCC(n2cc3nc(N)[nH]cc-3c2=O)CC1 | 8.6 |
| CC(C)(C)c1nccc(C2(c3ccccc3Cl)CCNCC2)n1 | -1.15 |
| COC(=O)c1ccc(CNC(C)(C)c2ccccc2OC)o1 | -0.651 |
| Cc1ccc(S(=O)(=O)N(CC(N)=O)CC(C)C)cc1C | -14.5 |
| O=c1c(NCCCO)c(N2CCN(c3ccccc3)CC2)c1=O | -3.66 |
| COCCN1C(=O)[C@]2(CC[C@@H]3CN(C(=O)NC(C)C)C[C@@H]32)N=C1C | -57.5 |
| Cc1nn(C)c(Cl)c1C1CCCN1C(=O)c1cnccn1 (stereo unspecified) | -4.73 |
| Cc1ccc(-c2c(C(=O)NC3CCN(C)CC3)csc2C)cc1 | -130 |
| CCOCCCNC(=O)c1nnn(Cc2ccccc2)c1OC | 9.32 |
| CCn1ncnc1C(NC(=O)CC1CCN(C(C)C)CC1)C1CC1 (stereo unspecified) | 8.6 |

| SMILES | cytotoxicity at 10 µM [%] |
| --- | --- |
| c1cc(CNCC2OCCc3cn(CC4CC4)nc32)cs1 (stereo unspecified) | 2.61 |
| CC(C)n1cc(CN2CCCN(C(=O)c3cc(Cl)c[nH]3)CC2)cn1 | -10.9 |
| CNC(=O)c1cccc(CCNC(=O)N2CCc3ccccc3C2)c1 | 6.72 |
| O=C(C1CCC1)N1CC[C@H](O)[C@@H]1Cc1cccnc1 | -105 |
| CN(C)c1cc(CNC(=O)Nc2ccc(N3CCCC3)nc2)ccn1 | -0.338 |
| CC(=O)Nc1ccc(CCC2(NC(=O)C3CCCO3)CCCCC2)cn1 (stereo unspecified) | 1.6 |
| O=C(Nc1cccnc1)[C@H]1CN(Cc2cccs2)C[C@H]2OCC[C@@H]12 | -109 |
| CC1CCN(CCNCc2cc(-c3ccccc3)cn3nnnc23)CC1 | -20.4 |
| Cc1ccc(-c2cc(C(=O)NCC3CCOC3)n[nH]2)s1 (stereo unspecified) | -4.09 |
| COc1ccc(C)cc1-n1cnnc1C1CC(=O)N(C)C1 (stereo unspecified) | -9.25 |
| COc1ccccc1C(=O)N1CCN(C(=O)CCn2ccnc2)CC1 | -148 |
| O=C(c1cn(CC(=O)N2CCCCCC2)c2ccccc12)C1CC1 | 13.6 |
| COCCCN(C)c1ncccc1I | 2.28 |
| Cc1cc(C)c2c(N3CCN(CCN4CCOCC4)CC3)ncnc2n1 | 3.04 |
| Oc1nc(N2CCOCC2)nc2c1CCN(Cc1cccc(F)c1)CC2 | -8.08 |
| CC(C)(C)NC(=O)CN1CCCC(c2ccc(C(=O)O)cc2)C1 (stereo unspecified) | -6.17 |
| CC(C)OC(=O)NCc1ccc(NCc2cnn(C(C)(C)C)c2)cc1 | -0.741 |
| Cn1ccnc1CC1CCCN(C(=O)Nc2cccn(C)c2=O)C1 (stereo unspecified) | -4.79 |
| CS(=O)(=O)c1snnc1C1CCN(Cc2ccc3nccnc3c2)CC1 | -6.14 |
| CCOc1ccc(-n2nc(C)c(CC(C)=O)c2C)cc1C(N)=O | 7.09 |
| CN(C)c1nc2c(c(N(C)C)n1)CCN(C(=O)CN1CCC(O)CC1)C2 | 5.31 |
| NC(=O)CC1CCN(CC(O)c2ccc(Br)cc2)CC1 (stereo unspecified) | -7.74 |
| O=C(NCCc1c[nH]cn1)c1ccc2c(c1)C(=O)N(C1CCCC1)C2=O | -6.09 |

| SMILES | cytotoxicity at 10 µM [%] |
| --- | --- |
| CC(O)CN1CCN(C(=O)c2cc3ccccc3n2C)CC1 (stereo unspecified) | 2.99 |
| Cc1ccc2cccc(S(=O)(=O)N(C)CC3CCN(C)C3)c2n1 (stereo unspecified) | 1.5 |
| CNc1nc(C(=O)N2CCC3(CCCN(CC4CC4)C3=O)C2)cs1 (stereo unspecified) | 5.33 |
| COc1ncc(C2(O)CCN(Cc3ccccc3O)CC2)c(OC)n1 | 2.33 |
| COc1ccc2c(c1)c(C(=O)Nc1n[nH]c(C(C)C)n1)cn2C(C)C | -26.8 |
| COC(=O)C(NC(=O)C1CCCC1)c1cc(F)ccc1F (stereo unspecified) | 5.67 |
| CC(C)N(C)CC(=O)N(C)C(c1cccc(F)c1)c1ccccn1 (stereo unspecified) | -6.14 |
| CC(C)C1CCCN1CCCc1nc(-c2cccs2)no1 (stereo unspecified) | -16 |
| CCCc1nc(CN2CCCC(c3noc(C4CC4)n3)C2)no1 (stereo unspecified) | -8.87 |
| O=C(NCC1Cn2nnc(-c3ccsc3)c2CO1)N1CCCC1 (stereo unspecified) | -110 |
| Cc1cc(C(=O)NC2(c3ccc(Br)cc3)CC2)n(C)n1 | 56.7 |
| COc1ccc(CN2CCCC(N3CCCC3)C2)cc1Cn1cncn1 (stereo unspecified) | 7.33 |
| Cc1noc(NC(=O)c2ccc(Br)o2)n1 | -3.75 |
| Cc1nc(-c2ccc(Cl)s2)sc1C(=O)NCCS(N)(=O)=O | -2.09 |
| CCc1cc(CNC(=O)Nc2cc(F)ccc2N2CCCCC2)on1 | -18.9 |
| COc1ccccc1NC(=O)N1CCCC1c1ccco1 (stereo unspecified) | -4.78 |
| CCN(CCc1nc2cc(C)ccc2[nH]1)C(=O)[C@@H](N)Cc1c[nH]cn1 | -3.78 |
| CN1[C@@H]2CC[C@H]1CN(C(=O)c1ccc(-c3ccccc3)[nH]1)CC2 | -0.372 |
| Cc1nc[nH]c1-c1nccn1CCCN(C)C | 5.05 |
